Measured values reported in ChEMBL document CHEMBL1126988, “Quinolone antibacterials containing the new 7-[3-(1-aminoethyl)-1- pyrrolidinyl] side chain: the effects of the 1-aminoethyl moiety and its stereochemical configurations on potency and in vivo efficacy” (J Med Chem, 1993).
Converted amounts (≈) assume the structure as drawn.

Key:
Enterobacter cloacae = experiment: Minimum inhibitory concentration in vitro against Enterobacter cloacae MA 2646; type: functional
Staphylococcus aureus [1] = experiment: Minimum inhibitory concentration was evaluated in vitro against Staphylococcus aureus H 228; type: functional
In short: (§1)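 Standard microtitration broth assay against a panel of 10 Gram-positive and Gram-negative organisms. MIC read in µg/mL and averaged over multiple experiments.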

Staphylococcus aureus [2] = experiment: Minimum inhibitory concentration was evaluated in vitro against Staphylococcus aureus UC 76; type: functional; in short: as §1
Enterococcus faecalis = experiment: Minimum inhibitory concentration was evaluated in vitro against Enterococcus faecalis MGH-2; type: functional; in short: as §1
Streptococcus pyogenes [3] = experiment: Minimum inhibitory concentration was evaluated in vitro against Streptococcus pyogenes C 203; type: functional; in short: as §1
Escherichia coli [4] = experiment: Antibacterial activity against Escherichia coli Vogel after oral administration in mouse; type: functional; conditions: Escherichia coli, po; read-out: PD50
Klebsiella pneumoniae = experiment: Minimum inhibitory concentration was evaluated in vitro against Klebsiella pneumoniae MGH2; type: functional; in short: as §1
DNA gyrase = DNA gyrase (Escherichia coli, UniProt P0AES4+P0AES6); experiment: Inhibition against DNA gyrase; type: protein-complex assay
Streptococcus pneumoniae [5] = experiment: Minimum inhibitory concentration was evaluated in vitro against Streptococcus pneumoniae SV-1; type: functional; in short: as §1
Pseudomonas aeruginosa = experiment: Minimum inhibitory concentration was evaluated in vitro against Pseudomonas aeruginosa UI-18; type: functional; in short: as §1
Streptococcus pyogenes [6] = experiment: Compounds were evaluated in vivo for antibacterial activity for mouse protection against Streptococcus pyogenes C 203 after oral administration; type: functional; conditions: for ED50: Streptococcus pyogenes, C 203, po, read-out: PD50
Escherichia coli [7] = experiment: Antibacterial activity in vitro against Escherichia coli Vogel; type: functional; in short: as §1
Providencia rettgeri = experiment: Minimum inhibitory concentration was evaluated in vitro against Providencia rettgeri M1771; type: functional; in short: as §1
Streptococcus pyogenes [8] = experiment: Antibacterial activity measured as mouse protection against Streptococcus pyogenes C 203 after subcutaneous administration; type: functional; conditions: for ED50: Streptococcus pyogenes, C 203, sc, read-out: PD50
Escherichia coli [9] = experiment: Antibacterial activity against Escherichia coli Vogel after subcutaneous administration in mouse; type: functional; conditions: Escherichia coli, sc; read-out: PD50
Streptococcus pneumoniae [10] = experiment: Antibacterial activity expressed as Minimum inhibitory concentration was evaluated in vitro against Streptococcus pneumoniae SV-1; type: functional
In short: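 Standard microtitration broth MIC (μg/mL), averaged from multiple experiments; one of a 10-organism Gram-positive/Gram-negative panel.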

[11] = Clonogenic cytotoxicity against hamster V-79 cells; type: functional, Cricetulus griseus, V79
In short: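 Chinese hamster V-79 cells grown overnight, then drug-treated for 3 h at 37 °C. Medium is replaced with fresh medium and cells are incubated 5 days to allow colony formation. IC50 (µg/mL) is the concentration inhibiting colony formation by 50% relative to control.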

Mus musculus = organism: Mus musculus; experiment: Compound was evaluated for phototoxicity no-effect dose in mouse; type: functional
In short: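 Depilated female CD-1 mice, five per dose plus controls. Animals are dosed orally and then exposed daily to UV-A (320–400 nm) for 3 h, for up to 4 days or until a definite positive response. Redness or erythema relative to controls, read 24 h after irradiation, counts as positive. Reported as the highest dose with no effect (mg/kg).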

[12] = Enterobacter cloacae, read-out: MIC
[13] = Staphylococcus aureus, read-out: MIC
[14] = Enterococcus faecalis, read-out: MIC
[15] = Streptococcus pyogenes, read-out: MIC
[16] = Klebsiella pneumoniae, read-out: MIC
[17] = Streptococcus pneumoniae, read-out: MIC
[18] = Pseudomonas aeruginosa, read-out: MIC
[19] = Escherichia coli, read-out: MIC
[20] = Providencia rettgeri, read-out: MIC

Work on `NC1CCN(c2cc3c(cc2F)c(=O)c(C(=O)O)cn3C2CC2)C1` (stereo unspecified) yielded an MIC (Enterobacter cloacae; [12]) of 0.025 µg/mL (≈ 0.0754 µM), an MIC (Staphylococcus aureus [1]; [13]) of 0.2 µg/mL (≈ 0.604 µM) and an MIC (Staphylococcus aureus [2]; [13]) of 0.025 µg/mL (≈ 0.0754 µM). For the same compound, the MIC (Enterococcus faecalis; [14]) was 0.1 µg/mL (≈ 0.302 µM), the MIC (Streptococcus pyogenes [3]; [15]) was 0.1 µg/mL (≈ 0.302 µM) and the ED50 (Escherichia coli [4]) was 3 mg/kg. For the same compound, the MIC (Klebsiella pneumoniae; [16]) was 0.05 µg/mL (≈ 0.151 µM) and the IC50 (DNA gyrase) was 754 nM.
With `CC1(CN)CCN(c2nc3c(cc2F)c(=O)c(C(=O)O)cn3C2CC2)C1` (stereo unspecified) the MIC (Streptococcus pneumoniae [5]; [17]) was 0.025 µg/mL (≈ 0.0694 µM), the MIC (Pseudomonas aeruginosa; [18]) was 0.8 µg/mL (≈ 2.22 µM) and the MIC (Enterobacter cloacae; [12]) was 0.1 µg/mL (≈ 0.277 µM). For the same compound, the MIC (Staphylococcus aureus [1]; [13]) was 0.025 µg/mL (≈ 0.0694 µM), the MIC (Staphylococcus aureus [2]; [13]) was 0.006 µg/mL (≈ 0.0166 µM) and the MIC (Enterococcus faecalis; [14]) was 0.05 µg/mL (≈ 0.139 µM). The MIC (Streptococcus pyogenes [3]; [15]) was 0.05 µg/mL (≈ 0.139 µM), the ED50 (Streptococcus pyogenes [6]) was 6 mg/kg and the MIC (Escherichia coli [7]; [19]) was 0.2 µg/mL (≈ 0.555 µM). For the same compound, the MIC (Providencia rettgeri; [20]) was 0.4 µg/mL (≈ 1.11 µM), the ED50 (Escherichia coli [4]) was 10 mg/kg and the ED50 (Streptococcus pyogenes [8]) was 2 mg/kg. The MIC (Klebsiella pneumoniae; [16]) was 0.1 µg/mL (≈ 0.277 µM), the IC50 (DNA gyrase) was 13900 nM and the ED50 (Escherichia coli [9]) was 2 mg/kg.
For `NC1CCN(c2nc3c(cc2F)c(=O)c(C(=O)O)cn3C2CC2)C1` (stereo unspecified), the MIC (Streptococcus pneumoniae [10]) was 0.2 µg/mL (≈ 0.602 µM), the MIC (Pseudomonas aeruginosa; [18]) was 0.1 µg/mL (≈ 0.301 µM) and the MIC (Enterobacter cloacae; [12]) was 0.025 µg/mL (≈ 0.0752 µM). For the same compound, the MIC (Staphylococcus aureus [1]; [13]) was 0.2 µg/mL (≈ 0.602 µM), the Cytotoxicity [11] was 98 µg/mL and the Dose (Mus musculus) was >100 mg/kg. The MIC (Staphylococcus aureus [2]; [13]) was 0.013 µg/mL (≈ 0.0391 µM), the MIC (Enterococcus faecalis; [14]) was 0.2 µg/mL (≈ 0.602 µM) and the MIC (Streptococcus pyogenes [3]; [15]) was 0.2 µg/mL (≈ 0.602 µM). It also gave an ED50 (Streptococcus pyogenes [6]) of 32 mg/kg, an MIC (Escherichia coli [7]; [19]) of 0.013 µg/mL (≈ 0.0391 µM) and an MIC (Providencia rettgeri; [20]) of 0.05 µg/mL (≈ 0.15 µM). The ED50 (Escherichia coli [4]) was 2 mg/kg, the ED50 (Streptococcus pyogenes [8]) was 14 mg/kg and the MIC (Klebsiella pneumoniae; [16]) was 0.025 µg/mL (≈ 0.0752 µM). For the same compound, the IC50 (DNA gyrase) was 2260 nM and the ED50 (Escherichia coli [9]) was 0.6 mg/kg.
With `NCC1CCN(c2nc3c(cc2F)c(=O)c(C(=O)O)cn3C2CC2)C1` (stereo unspecified) the MIC (Streptococcus pneumoniae [5]; [17]) was 0.1 µg/mL (≈ 0.289 µM), the MIC (Pseudomonas aeruginosa; [18]) was 0.2 µg/mL (≈ 0.577 µM) and the MIC (Enterobacter cloacae; [12]) was 0.1 µg/mL (≈ 0.289 µM). It also gave an MIC (Staphylococcus aureus [1]; [13]) of 0.1 µg/mL (≈ 0.289 µM), an MIC (Staphylococcus aureus [2]; [13]) of 0.003 µg/mL (≈ 0.00866 µM) and an MIC (Enterococcus faecalis; [14]) of 0.025 µg/mL (≈ 0.0722 µM). The MIC (Streptococcus pyogenes [3]; [15]) was 0.025 µg/mL (≈ 0.0722 µM), the ED50 (Streptococcus pyogenes [6]) was 39 mg/kg and the MIC (Escherichia coli [7]; [19]) was 0.05 µg/mL (≈ 0.144 µM). For the same compound, the MIC (Providencia rettgeri; [20]) was 0.4 µg/mL (≈ 1.15 µM), the ED50 (Escherichia coli [4]) was 17 mg/kg and the ED50 (Streptococcus pyogenes [8]) was 4 mg/kg. The MIC (Klebsiella pneumoniae; [16]) was 0.1 µg/mL (≈ 0.289 µM), the IC50 (DNA gyrase) was 2170 nM and the ED50 (Escherichia coli [9]) was 1 mg/kg.
Compound `C[C@H](N)[C@H]1CCN(c2cc3c(cc2F)c(=O)c(C(=O)O)cn3C2CC2)C1` has an MIC (Streptococcus pneumoniae [5]; [17]) of 0.2 µg/mL (≈ 0.556 µM), an MIC (Pseudomonas aeruginosa; [18]) of 1.6 µg/mL (≈ 4.45 µM) and an MIC (Enterobacter cloacae; [12]) of 0.2 µg/mL (≈ 0.556 µM). The MIC (Staphylococcus aureus [1]; [13]) was 0.8 µg/mL (≈ 2.23 µM), the MIC (Staphylococcus aureus [2]; [13]) was 0.1 µg/mL (≈ 0.278 µM) and the MIC (Enterococcus faecalis; [14]) was 0.4 µg/mL (≈ 1.11 µM). The MIC (Streptococcus pyogenes [3]; [15]) was 0.1 µg/mL (≈ 0.278 µM), the ED50 (Streptococcus pyogenes [6]) was > 100 mg/kg and the MIC (Escherichia coli [7]; [19]) was 0.2 µg/mL (≈ 0.556 µM). For the same compound, the MIC (Providencia rettgeri; [20]) was 0.8 µg/mL (≈ 2.23 µM), the ED50 (Streptococcus pyogenes [8]) was 12 mg/kg and the MIC (Klebsiella pneumoniae; [16]) was 0.4 µg/mL (≈ 1.11 µM). For the same compound, the IC50 (DNA gyrase) was 20900 nM.
In the case of `C[C@@H](N)[C@H]1CCN(c2cc3c(cc2F)c(=O)c(C(=O)O)cn3C2CC2)C1`, the MIC (Streptococcus pneumoniae [5]) is reported as 0.1 µg/mL (≈ 0.278 µM), the MIC (Pseudomonas aeruginosa) is reported as 1.6 µg/mL (≈ 4.45 µM) and the MIC (Enterobacter cloacae) is reported as 0.2 µg/mL (≈ 0.556 µM). It also gave an MIC (Staphylococcus aureus [1]) of 0.4 µg/mL (≈ 1.11 µM), an MIC (Staphylococcus aureus [2]) of 0.05 µg/mL (≈ 0.139 µM) and an MIC (Enterococcus faecalis) of 0.2 µg/mL (≈ 0.556 µM). For the same compound, the MIC (Streptococcus pyogenes [3]) was 0.1 µg/mL (≈ 0.278 µM), the PD50 (Streptococcus pyogenes [6]) was >100 mg/kg and the MIC (Escherichia coli [7]) was 0.2 µg/mL (≈ 0.556 µM). For the same compound, the MIC (Providencia rettgeri) was 0.8 µg/mL (≈ 2.23 µM), the PD50 (Streptococcus pyogenes [8]) was 3 mg/kg and the MIC (Klebsiella pneumoniae) was 0.4 µg/mL (≈ 1.11 µM). The IC50 (DNA gyrase) was 20900 nM.
With `CCN[C@H](C)[C@H]1CCN(c2c(F)cc3c(=O)c(C(=O)O)cn(C4CC4)c3c2C(F)(F)F)C1` (racemic) the MIC (Streptococcus pneumoniae [5]; [17]) was 0.013 µg/mL (≈ 0.0285 µM), the MIC (Pseudomonas aeruginosa; [18]) was 6.3 µg/mL (≈ 13.8 µM) and the MIC (Enterobacter cloacae; [12]) was 0.4 µg/mL (≈ 0.878 µM). The MIC (Staphylococcus aureus [1]; [13]) was 0.05 µg/mL (≈ 0.11 µM), the MIC (Staphylococcus aureus [2]; [13]) was 0.013 µg/mL (≈ 0.0285 µM) and the MIC (Enterococcus faecalis; [14]) was 0.1 µg/mL (≈ 0.22 µM). The MIC (Streptococcus pyogenes [3]; [15]) was 0.025 µg/mL (≈ 0.0549 µM), the ED50 (Streptococcus pyogenes [6]) was 0.7 mg/kg and the MIC (Escherichia coli [7]; [19]) was 0.8 µg/mL (≈ 1.76 µM). The MIC (Providencia rettgeri; [20]) was 1.6 µg/mL (≈ 3.51 µM), the ED50 (Escherichia coli [4]) was 5 mg/kg and the ED50 (Streptococcus pyogenes [8]) was 0.5 mg/kg. For the same compound, the MIC (Klebsiella pneumoniae; [16]) was 1.6 µg/mL (≈ 3.51 µM), the IC50 (DNA gyrase) was 1930 nM and the ED50 (Escherichia coli [9]) was 3 mg/kg.
Work on `C[C@@H](N)[C@H]1CCN(c2cc3c(cc2F)c(=O)c(C(=O)O)cn3C2CC2)C1` (racemic) yielded an MIC (Streptococcus pneumoniae [5]) of 0.013 µg/mL (≈ 0.0362 µM), an MIC (Pseudomonas aeruginosa) of 0.4 µg/mL (≈ 1.11 µM) and an MIC (Enterobacter cloacae) of 0.05 µg/mL (≈ 0.139 µM). For the same compound, the MIC (Staphylococcus aureus [1]) was 0.05 µg/mL (≈ 0.139 µM), the MIC (Staphylococcus aureus [2]; [13]) was 0.025 µg/mL (≈ 0.0696 µM) and the MIC (Enterococcus faecalis) was 0.025 µg/mL (≈ 0.0696 µM). It also gave an MIC (Streptococcus pyogenes [3]) of 0.003 µg/mL (≈ 0.00835 µM), a PD50 (Streptococcus pyogenes [6]) of 11 mg/kg and an MIC (Escherichia coli [7]) of 0.05 µg/mL (≈ 0.139 µM). It also gave an MIC (Providencia rettgeri) of 0.2 µg/mL (≈ 0.556 µM), an ED50 (Escherichia coli [4]) of 47 mg/kg and a PD50 (Streptococcus pyogenes [8]) of 1 mg/kg. The MIC (Klebsiella pneumoniae) was 0.1 µg/mL (≈ 0.278 µM), the IC50 (DNA gyrase) was 1390 nM and the ED50 (Escherichia coli [9]) was 1 mg/kg.
